Screens deposited in PubChem by several laboratories.
The list is not random: actives were taken first. Their share in the collection is about 1.8%.
HTRA1 inh: inhibitors of human serine peptidase HTRA1. Q92743. recombinant HTRA1, FP-rhodamine activity-based probe, fluorescence polarization. inhibition, % at 5.96 µM. hit rate 0.5% among 340,000. AID 504803; in the data active = inhibition above about 36%;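 note: 0% = enzyme with DMSO and 100% = wells lacking enzyme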
Target sequence (Q92743 whole entry, looked up): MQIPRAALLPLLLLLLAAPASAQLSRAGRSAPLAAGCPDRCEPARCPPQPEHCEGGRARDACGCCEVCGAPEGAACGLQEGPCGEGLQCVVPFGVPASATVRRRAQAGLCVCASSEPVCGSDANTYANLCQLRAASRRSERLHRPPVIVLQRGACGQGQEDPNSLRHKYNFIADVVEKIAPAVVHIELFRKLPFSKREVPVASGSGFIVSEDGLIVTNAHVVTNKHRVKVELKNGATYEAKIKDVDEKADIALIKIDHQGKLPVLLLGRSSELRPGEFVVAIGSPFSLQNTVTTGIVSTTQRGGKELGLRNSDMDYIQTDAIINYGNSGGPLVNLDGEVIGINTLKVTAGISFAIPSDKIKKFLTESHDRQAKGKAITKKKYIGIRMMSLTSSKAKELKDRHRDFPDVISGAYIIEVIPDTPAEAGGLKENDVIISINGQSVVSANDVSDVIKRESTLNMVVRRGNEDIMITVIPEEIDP
SIAE primary: inhibitors of human sialic acid acetylesterase SIAE | SIAE FP-Rh probe binding, fluorescence polarization | hit rate 0.69% among 370,000 | inhibition, % at 9.66 µM | Q9HAT2;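 active = inhibition above a cutoff: mean of compounds within the control limits plus 3 SD of those, cut at about 17% in these data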;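 note: 0% = plate median of compound wells and 100% = probe without SIAE protein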
mABHD4 FP: inhibits mouse alpha/beta hydrolase domain 4; inhibition, % at 8.92 µM; hit rate 0.54% among 370,000; purified mABHD4, FP-Rh probe fluorescence polarization;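 active = inhibition exceeding the mean over every tested compound plus 3 SD, cut at about 30% in these data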;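 note: 0% = plate median of compound wells and 100% = S159A mutant with DMSO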
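system = mouse ABHD4 enzyme, wild type | medium = HEPES pH 7.0, NaCl, Pluronic buffer | also added = FP-Rh probe | incubation = Enzyme–compound pre-incubation 45 min, then probe 60 min, both 25 °C | technique = fluorescence polarization, excitation 525 nm, emission 598 nm, BODIPY TMR filters | controls = S159A mutant high control, sample median low control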
ARNT-TACC3 inh: ARNT/TACC3 interaction disruption | Q9Y6A5 | AlphaScreen His-ARNT PAS-B/GST-TACC3 binding, luminescence; TACC3 fragment carries E629A point mutation | inhibition, % at 9.99 µM | hit rate 0.66% among 390,000 | AID 623870;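 active = mean inhibition of replicates at least 50% and at least half of replicates each reaching 50%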;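 note: 0% = complete ARNT plus TACC3 wells and 100% = ARNT alone without TACC3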
TCR CD3 inh: human TCR-CD3 binding inhibition. hit rate 0.37% among 360,000. inhibition, % at 9.4 µM. TAMRA-labeled TCR probe fluorescence, biochemical; in the data active = inhibition above about 19%;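 note: recombinant mutant TCR 2C K166C tagged with TAMRA read by polarization; 0% = receptor in buffer alone and 100% = receptor with positive control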
ARNT Alpha ctr-1: interferes with AlphaScreen signal, flagging false ARNT-TACC3 hits; shares compounds with ARNT-TACC3 inh; AID 651705; His-ARNT PASB-GST AlphaScreen artifact counter-screen, luminescence; AC50, µM (doses to about 68 µM), for inactives: top-dose activity change, negative = signal decrease; hit rate 50% among 1,200;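 active = every separate test run was called active for a drop in luminescence, with AC50 within twice the top valid dose, actives reach about 71 µM in these data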
ARNT Alpha ctr-2: AlphaScreen artifact flagged for ARNT-TACC3 inhibitors | shares compounds with ARNT-TACC3 inh | Dual-tagged His-ARNT PASB-GST AlphaScreen artifact counter-screen | AC50, µM | hit rate 70% among 45 | AID 720564;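 active = luminescence drop, with half-maximal potency fitted within twice the sample's top valid dose, cut at about 70 µM in these data; inactive = the rest, including signal moving the wrong way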
An asterisk follows results filed as active; [ ] = another dose, or the depositor's remark.

Screening O=C(Nc1ccccc1)N1CCCCN2[C@H](C1)[C@H](c1ccc(C#CC3CC3)cc1)[C@@H]2CO returned ARNT-TACC3 inh active and ARNT Alpha ctr-1 -32%[38 µM].
For COc1ccc(CN2C[C@H](O)COC[C@@H]3O[C@@H](CC(=O)NCCN4CCCC4)CC[C@H]32)cc1 the results were ARNT-TACC3 inh -5.
`C[C@@H]1CN([C@H](C)CO)C(=O)c2cc(-c3ccccc3F)cnc2O[C@@H]1CN(C)C` gave ARNT-TACC3 inh 10.
Screening O=C(O)CCS(=O)(=O)c1cccc2cccnc12 returned HTRA1 inh 0, SIAE primary -10, mABHD4 FP -7, ARNT-TACC3 inh -1 and TCR CD3 inh -7.
`O=C(C[C@@H]1CC[C@H](NC(=O)CN2CCOCC2)[C@H](CO)O1)NCCc1ccncc1` gave ARNT-TACC3 inh 57* and ARNT Alpha ctr-1 6%[38 µM].
Screening CCOc1ccc2nc(NC(=O)Nc3ccccc3)sc2c1 returned HTRA1 inh 1, SIAE primary 4, mABHD4 FP -5, ARNT-TACC3 inh -1 and TCR CD3 inh 0.
`Cn1cnnc1SCC(=O)Nc1ccc(S(=O)(=O)N2CCCC2)cc1` gave HTRA1 inh -2, SIAE primary -2, mABHD4 FP 3, ARNT-TACC3 inh -11 and TCR CD3 inh 3.
For COc1ccc(/C=N/NC(=O)c2cc[n+]([O-])cc2)cc1OC the results were HTRA1 inh -3 and ARNT-TACC3 inh 18.
`COc1ccc(NC(=O)CSc2nnc(-c3ccccn3)n2N)cc1` gave HTRA1 inh 0, SIAE primary -4, mABHD4 FP 0, ARNT-TACC3 inh 55*, TCR CD3 inh -1 and ARNT Alpha ctr-1 -34%.
For CN(C)CCNc1ccc2ncn3c4ccc(O)cc4c(=O)c1c23 the results were HTRA1 inh 11, SIAE primary 8, mABHD4 FP 13, ARNT-TACC3 inh 58*, TCR CD3 inh -1 and ARNT Alpha ctr-1 -30%.
COc1ccc(S(=O)(=O)Nc2ccc3c(c2)C(=O)N([C@H](C)CO)C[C@@H](C)[C@H](CN(C)C)OCCCC[C@@H](C)O3)cc1 was read as ARNT-TACC3 inh -2.
C[C@H](CO)N1C[C@H](C)[C@@H](CN(C)C(=O)Nc2ccc(C(F)(F)F)cc2)Oc2ncc(C3=CCCC3)cc2C1=O was read as ARNT-TACC3 inh 81* and ARNT Alpha ctr-1 -26%[38 µM].
For Cc1c(C#N)c(N)nc(Cl)c1C#N the results were HTRA1 inh -6, SIAE primary 9, mABHD4 FP -3, ARNT-TACC3 inh 15 and TCR CD3 inh 4.
Screening O=C(Nc1nc(-c2ccccn2)cs1)c1ccc(Cl)s1 returned HTRA1 inh -10, SIAE primary -7, mABHD4 FP 1, ARNT-TACC3 inh 59*, TCR CD3 inh 0 and ARNT Alpha ctr-1 28µM*.
CCC1CCCCN1S(=O)(=O)c1ccc(NC(=O)CSc2ncccc2C(=O)O)cc1 (stereo unspecified) was read as HTRA1 inh -8, SIAE primary 1, mABHD4 FP -1, ARNT-TACC3 inh 44*, TCR CD3 inh 4 and ARNT Alpha ctr-1 14µM*.
Screening C[C@@H]1CN([C@@H](C)CO)C(=O)Cc2cc(NC(=O)Nc3cccc4ccccc34)ccc2O[C@H]1CN(C)Cc1ccc(Oc2ccccc2)cc1 returned ARNT-TACC3 inh 72* and ARNT Alpha ctr-1 14µM*.
For O=C(c1cc(-c2ccccc2)on1)N1CCc2cccnc21 the results were ARNT Alpha ctr-1 -8%[38 µM].
For CCc1c(C)sc(NC(=O)C2CC(c3c(F)cccc3Cl)=NO2)c1C#N (stereo unspecified) the results were HTRA1 inh -22, SIAE primary 2, mABHD4 FP -4, ARNT-TACC3 inh active, TCR CD3 inh 5 and ARNT Alpha ctr-1 3%.
For FC(F)(F)c1cc(-c2nn[nH]n2)cc(C(F)(F)F)c1 the results were ARNT Alpha ctr-2 inactive.
`c1ccc(-c2nc(-c3ccncc3)n[nH]2)nc1` gave HTRA1 inh 1, SIAE primary 3, mABHD4 FP -1, ARNT-TACC3 inh 70*, TCR CD3 inh -6, ARNT Alpha ctr-1 23µM* and ARNT Alpha ctr-2 5.1*.
For O=C(NC[C@H]1[C@@H](c2ccccc2)[C@@H](CO)N1Cc1ccccn1)C1CC1 the results were ARNT-TACC3 inh 48* and ARNT Alpha ctr-1 -12%[42 µM].
C[C@H](CO)N1C[C@H](C)[C@H](CN(C)Cc2ccc(C(=O)O)cc2)OCCCC[C@H](C)Oc2ccc(NC(=O)CCC(F)(F)F)cc2C1=O was read as ARNT-TACC3 inh -8.
`O=C(Nc1ccc2nc(-c3ccccn3)[nH]c2c1)C1CCCCC1` gave HTRA1 inh 14, SIAE primary 3, mABHD4 FP 1, ARNT-TACC3 inh 59*, TCR CD3 inh -1 and ARNT Alpha ctr-1 -7%.
Screening O=C(C[C@H]1C=C[C@@H](NC(=O)Nc2ccccc2)[C@@H](CO)O1)NCc1ccccn1 returned ARNT-TACC3 inh 35* and ARNT Alpha ctr-1 -8%[42 µM].
For COC(=O)C(Cc1c[nH]c2ccccc12)NC(C)=O (stereo unspecified) the results were HTRA1 inh 7, SIAE primary 2, mABHD4 FP 12, ARNT-TACC3 inh 2 and TCR CD3 inh 7.
`Cc1cccc(OCc2nc(-c3ccccn3)n[nH]2)c1` gave HTRA1 inh 8, SIAE primary 1, mABHD4 FP 0, ARNT-TACC3 inh 67*, TCR CD3 inh -1 and ARNT Alpha ctr-1 35µM*.
`COc1ccc(/C=N/Nc2nccnc2Cl)c(OC)c1` gave HTRA1 inh -2, SIAE primary -4, mABHD4 FP -2, ARNT-TACC3 inh 6 and TCR CD3 inh 4.
COCC(=O)N(C)C[C@H]1Oc2ncc(-c3cccc(OC)c3)cc2C(=O)N([C@@H](C)CO)C[C@H]1C was read as ARNT-TACC3 inh -7.
C[C@H]1CN([C@@H](C)CO)C(=O)c2cc(C3=CCCC3)cnc2O[C@H]1CN(C)C(=O)CN1CCOCC1 was read as ARNT-TACC3 inh -5.
O=C(Nc1nc(-c2ccccn2)cs1)C1CCCC1 was read as HTRA1 inh 6, SIAE primary -2, mABHD4 FP -3, ARNT-TACC3 inh 59*, TCR CD3 inh -9 and ARNT Alpha ctr-1 -15%.
Screening CC(C)C(=O)NC(c1ccco1)c1ccc2cccnc2c1O (stereo unspecified) returned HTRA1 inh 20, SIAE primary 12, mABHD4 FP 9, ARNT-TACC3 inh 53*, TCR CD3 inh -4, ARNT Alpha ctr-1 29µM* and ARNT Alpha ctr-2 9.4*.
